Activity calls are given as the source filed them. The calls are words filed in the database; no cut-off is given here.
target: Histone deacetylase; format: protein assay, Homo sapiens; conditions: not given

| IC50 [µM] | Structure (SMILES) |
| --- | --- |
| > 20 | Cc1c2ccc(N(C)c3ccnc(Nc4ccc(C(=O)NCCC(=O)Nc5ccccc5N)cc4)n3)cc2nn1C |
| 3 | Cc1c2ccc(N(C)c3ccnc(Nc4ccc(C(=O)NCCCCCC(=O)Nc5ccccc5N)cc4)n3)cc2nn1C |
| > 20 | Cc1c2ccc(N(C)c3ccnc(Nc4cccc(C(=O)NO)c4)n3)cc2nn1C |
| 15.1 | Cc1c2ccc(N(C)c3ccnc(Nc4ccc(C(=O)NCCCCC(=O)Nc5ccccc5N)cc4)n3)cc2nn1C |

target: T1, Vascular endothelial growth factor receptor 2 (Homo sapiens, UniProt P35968); experiment: Inhibition of VEGFR-2 (unknown origin) at 0.2 uM after 40 mins by kinase-Glo assay relative to control; conditions: not given
How it was run: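 VEGFR-2 tested at a single 200 nM concentration in a Kinase-Glo assay. Compound, kinase, substrate and ATP incubated 40 min at room temperature, then Kinase-Glo reagent added for 15 min and luminescence read. Inhibition rate reported. Replicates n ≥ 2.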

T1 sequence (P35968 whole entry): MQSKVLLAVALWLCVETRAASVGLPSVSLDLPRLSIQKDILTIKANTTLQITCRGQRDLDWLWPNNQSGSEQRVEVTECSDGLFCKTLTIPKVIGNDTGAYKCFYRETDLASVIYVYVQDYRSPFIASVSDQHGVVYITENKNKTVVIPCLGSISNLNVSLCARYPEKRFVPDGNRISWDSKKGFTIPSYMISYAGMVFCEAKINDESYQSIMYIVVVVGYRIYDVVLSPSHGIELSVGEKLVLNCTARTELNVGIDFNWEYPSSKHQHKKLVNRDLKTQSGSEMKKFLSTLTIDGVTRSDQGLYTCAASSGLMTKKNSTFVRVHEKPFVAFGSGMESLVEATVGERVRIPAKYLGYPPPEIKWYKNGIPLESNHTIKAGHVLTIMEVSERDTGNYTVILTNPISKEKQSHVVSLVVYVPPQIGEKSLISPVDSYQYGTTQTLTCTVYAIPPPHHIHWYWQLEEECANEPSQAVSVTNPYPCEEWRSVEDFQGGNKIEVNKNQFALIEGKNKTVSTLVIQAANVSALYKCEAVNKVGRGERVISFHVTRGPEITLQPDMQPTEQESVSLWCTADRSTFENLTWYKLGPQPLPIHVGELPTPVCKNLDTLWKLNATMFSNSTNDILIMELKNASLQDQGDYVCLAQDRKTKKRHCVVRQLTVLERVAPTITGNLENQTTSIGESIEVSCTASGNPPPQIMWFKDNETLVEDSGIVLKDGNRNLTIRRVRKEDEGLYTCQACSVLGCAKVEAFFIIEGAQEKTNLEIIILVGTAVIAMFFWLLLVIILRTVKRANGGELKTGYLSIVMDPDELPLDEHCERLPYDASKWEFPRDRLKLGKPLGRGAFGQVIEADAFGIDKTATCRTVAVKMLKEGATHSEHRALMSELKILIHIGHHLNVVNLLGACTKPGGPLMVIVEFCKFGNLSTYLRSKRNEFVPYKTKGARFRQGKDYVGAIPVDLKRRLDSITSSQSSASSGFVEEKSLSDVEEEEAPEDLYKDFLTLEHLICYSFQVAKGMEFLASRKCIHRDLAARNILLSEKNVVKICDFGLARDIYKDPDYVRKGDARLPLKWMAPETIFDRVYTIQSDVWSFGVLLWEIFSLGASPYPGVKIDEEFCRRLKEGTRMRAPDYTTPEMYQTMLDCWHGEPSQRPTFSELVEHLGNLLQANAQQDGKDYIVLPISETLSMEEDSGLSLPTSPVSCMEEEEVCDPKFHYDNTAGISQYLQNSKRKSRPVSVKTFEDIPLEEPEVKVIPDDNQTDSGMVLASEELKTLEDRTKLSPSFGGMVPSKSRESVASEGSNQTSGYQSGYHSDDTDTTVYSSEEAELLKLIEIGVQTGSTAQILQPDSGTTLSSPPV

| Structure (SMILES) | inhibition [%] |
| --- | --- |
| Cc1ccc(Nc2nccc(N(C)c3ccc4c(C)n(C)nc4c3)n2)cc1S(N)(=O)=O [PAZOPANIB] | 95 |
| Cc1c2ccc(N(C)c3ccnc(Nc4cccc(C(=O)NO)c4)n3)cc2nn1C | 77 |

Further lines, results first:

| inhibition [%] | Structure (SMILES) |
| --- | --- |
| 97 | Cc1c2ccc(N(C)c3ccnc(Nc4ccc(C(=O)NCCC(=O)Nc5ccccc5N)cc4)n3)cc2nn1C |
| 95 | Cc1c2ccc(N(C)c3ccnc(Nc4ccc(C(=O)NCCCCCC(=O)Nc5ccccc5N)cc4)n3)cc2nn1C |
| 94 | Cc1c2ccc(N(C)c3ccnc(Nc4ccc(C(=O)NCCCCC(=O)Nc5ccccc5N)cc4)n3)cc2nn1C |

test system: HT-29; experiment: Antiproliferative activity against human HT-29 cells after 72 hrs by MTT assay; format: functional, cell-based; conditions: HT-29, 72 h

| IC50 [µM] | Structure (SMILES) |
| --- | --- |
| 3.1 | Nc1ccccc1NC(=O)c1ccc(CNC(=O)OCc2cccnc2)cc1 [ENTINOSTAT] |
| > 5 | Cc1ccc(Nc2nccc(N(C)c3ccc4c(C)n(C)nc4c3)n2)cc1S(N)(=O)=O [PAZOPANIB] |

test system: ACHN; experiment: Antiproliferative activity against human ACHN cells after 72 hrs by MTT assay; format: functional, cell-based; conditions: not given

| IC50 [nM] | Structure (SMILES) |
| --- | --- |
| 2400 | Nc1ccccc1NC(=O)c1ccc(CNC(=O)OCc2cccnc2)cc1 [ENTINOSTAT] |
| > 5000 | Cc1ccc(Nc2nccc(N(C)c3ccc4c(C)n(C)nc4c3)n2)cc1S(N)(=O)=O [PAZOPANIB] |

test system: AGS; experiment: Antiproliferative activity against human AGS cells after 72 hrs by MTT assay; format: functional, cell-based; conditions: not given

| IC50 [nM] | Structure (SMILES) |
| --- | --- |
| 340 | Nc1ccccc1NC(=O)c1ccc(CNC(=O)OCc2cccnc2)cc1 [ENTINOSTAT] |
| > 5000 | Cc1ccc(Nc2nccc(N(C)c3ccc4c(C)n(C)nc4c3)n2)cc1S(N)(=O)=O [PAZOPANIB] |

test system: HeLa; experiment: Antiproliferative activity against human HeLa cells after 72 hrs by MTT assay; format: functional, cell-based; conditions: not given

| IC50 [µM] | Structure (SMILES) |
| --- | --- |
| > 5 | Nc1ccccc1NC(=O)c1ccc(CNC(=O)OCc2cccnc2)cc1 [ENTINOSTAT] |
| > 5 | Cc1ccc(Nc2nccc(N(C)c3ccc4c(C)n(C)nc4c3)n2)cc1S(N)(=O)=O [PAZOPANIB] |

test system: PC-3; experiment: Antiproliferative activity against human PC3 cells after 72 hrs by MTT assay; format: functional, cell-based; conditions: PC-3, 72 h

| IC50 [µM] | Structure (SMILES) |
| --- | --- |
| > 5 | Nc1ccccc1NC(=O)c1ccc(CNC(=O)OCc2cccnc2)cc1 [ENTINOSTAT] |
| > 5 | Cc1ccc(Nc2nccc(N(C)c3ccc4c(C)n(C)nc4c3)n2)cc1S(N)(=O)=O [PAZOPANIB] |
| > 5 | Cc1c2ccc(N(C)c3ccnc(Nc4ccc(C(=O)NCCCCCC(=O)Nc5ccccc5N)cc4)n3)cc2nn1C |

test system: MDA-MB-231; experiment: Antiproliferative activity against human MDA-MB-231 cells after 72 hrs by MTT assay; format: functional, cell-based; conditions: MDA-MB-231, 72 h

| IC50 [nM] | Structure (SMILES) |
| --- | --- |
| 2550 | Nc1ccccc1NC(=O)c1ccc(CNC(=O)OCc2cccnc2)cc1 [ENTINOSTAT] |
| > 5000 | Cc1ccc(Nc2nccc(N(C)c3ccc4c(C)n(C)nc4c3)n2)cc1S(N)(=O)=O [PAZOPANIB] |

test system: HT-1080; experiment: Antiproliferative activity against human HT1080 cells after 72 hrs by MTT assay; format: functional, cell-based; conditions: HT-1080, 72 h

| IC50 [µM] | Structure (SMILES) |
| --- | --- |
| > 5 | Nc1ccccc1NC(=O)c1ccc(CNC(=O)OCc2cccnc2)cc1 [ENTINOSTAT] |
| > 5 | Cc1ccc(Nc2nccc(N(C)c3ccc4c(C)n(C)nc4c3)n2)cc1S(N)(=O)=O [PAZOPANIB] |

test system: KG-1; experiment: Antiproliferative activity against human KG1 cells after 72 hrs by MTT assay; format: functional, cell-based; conditions: KG-1, 72 h

| Structure (SMILES) | IC50 [µM] |
| --- | --- |
| Nc1ccccc1NC(=O)c1ccc(CNC(=O)OCc2cccnc2)cc1 [ENTINOSTAT] | > 5 |
| Cc1ccc(Nc2nccc(N(C)c3ccc4c(C)n(C)nc4c3)n2)cc1S(N)(=O)=O [PAZOPANIB] | > 5 |
| Cc1c2ccc(N(C)c3ccnc(Nc4ccc(C(=O)NCCCCCC(=O)Nc5ccccc5N)cc4)n3)cc2nn1C | 3.15 |

test system: HEL; experiment: Antiproliferative activity against human HEL cells after 72 hrs by MTT assay; format: functional, cell-based; conditions: not given

| Structure (SMILES) | IC50 [nM] |
| --- | --- |
| Nc1ccccc1NC(=O)c1ccc(CNC(=O)OCc2cccnc2)cc1 [ENTINOSTAT] | 440 |
| Cc1ccc(Nc2nccc(N(C)c3ccc4c(C)n(C)nc4c3)n2)cc1S(N)(=O)=O [PAZOPANIB] | > 5000 |
| Cc1c2ccc(N(C)c3ccnc(Nc4ccc(C(=O)NCCCCCC(=O)Nc5ccccc5N)cc4)n3)cc2nn1C | 2060 |

test system: MOLT-4; experiment: Antiproliferative activity against human MOLT4 cells after 72 hrs by MTT assay; format: functional, cell-based; conditions: MOLT-4, 72 h

| IC50 [nM] | Structure (SMILES) |
| --- | --- |
| 450 | Nc1ccccc1NC(=O)c1ccc(CNC(=O)OCc2cccnc2)cc1 [ENTINOSTAT] |
| > 5000 | Cc1ccc(Nc2nccc(N(C)c3ccc4c(C)n(C)nc4c3)n2)cc1S(N)(=O)=O [PAZOPANIB] |
| 870 | Cc1c2ccc(N(C)c3ccnc(Nc4ccc(C(=O)NCCCCCC(=O)Nc5ccccc5N)cc4)n3)cc2nn1C |

test system: K562; experiment: Antiproliferative activity against human K562 cells after 72 hrs by MTT assay; format: functional, cell-based; conditions: K562, 72 h

| IC50 [µM] | Structure (SMILES) |
| --- | --- |
| 3.66 | Nc1ccccc1NC(=O)c1ccc(CNC(=O)OCc2cccnc2)cc1 [ENTINOSTAT] |
| > 5 | Cc1ccc(Nc2nccc(N(C)c3ccc4c(C)n(C)nc4c3)n2)cc1S(N)(=O)=O [PAZOPANIB] |
| 4.31 | Cc1c2ccc(N(C)c3ccnc(Nc4ccc(C(=O)NCCCCCC(=O)Nc5ccccc5N)cc4)n3)cc2nn1C |

target: T1, Vascular endothelial growth factor receptor 2; experiment: Inhibition of VEGF-stimulated VEGFR2 phosphorylation in human HUVEC cells at 100 nM preincubated for 2 hrs followed by VEGF stimulation by Western blot analysis; format: cell-based; conditions: not given
How it was run: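 HUVECs pretreated 2 h with compound or DMSO, then stimulated with VEGF (50 ng/ml). Cells lysed in ice-cold RIPA and protein measured by BCA. Lysates run on SDS-PAGE and immunoblotted for phospho-VEGFR-2, with total VEGFR-2 as loading control. Detection by ECL.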

| inhibition | Structure (SMILES) |
| --- | --- |
| inactive | Nc1ccccc1NC(=O)c1ccc(CNC(=O)OCc2cccnc2)cc1 [ENTINOSTAT] |
| Active | Cc1ccc(Nc2nccc(N(C)c3ccc4c(C)n(C)nc4c3)n2)cc1S(N)(=O)=O [PAZOPANIB] |

test system: HUVEC; experiment: Antiangiogenic activity in human HUVEC cells assessed as reduction in capillary-like tubular network formation at 0.1 uM after 6 hrs by phase-contrast microscopy; format: functional, cell-based; conditions: not given
How it was run: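 HUVECs trypsinized and seeded at 40000/well on Matrigel polymerized 0.5 h at 37 °C. Cells held 6 h at 37 °C in M199 with 5% FBS, with compound or DMSO. Tube formation viewed and photographed by phase-contrast microscopy at 200 magnification. Three independent experiments.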

| Structure (SMILES) | Activity |
| --- | --- |
| Cc1ccc(Nc2nccc(N(C)c3ccc4c(C)n(C)nc4c3)n2)cc1S(N)(=O)=O [PAZOPANIB] | Active |

test system: Thoracic aorta; experiment: Antiangiogenic activity in Sprague-Dawley rat thoracic aorta ring assessed as reduction in micro-vessel growth at 5 uM treated every day for 6 days by matrigel-based inverted microscopic analysis relative to control; format: functional, tissue-based; conditions: not given
How it was run: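 Aortas taken from 4–6-week-old Sprague–Dawley rats, cut into 1-mm rings and embedded in Matrigel. Rings held 30 min at 37 °C, 5% CO2, then treated daily for 6 days with compound or 0.5% DMSO vehicle. Microvessel outgrowth photographed on day 7 at ×200. Three independent experiments.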

| Structure (SMILES) | Activity |
| --- | --- |
| Cc1ccc(Nc2nccc(N(C)c3ccc4c(C)n(C)nc4c3)n2)cc1S(N)(=O)=O [PAZOPANIB] | Active |

test system: HT-29; experiment: Antitumor activity against human HT-29 cells xenografted in BALB/c nu mouse assessed as tumor growth level at 50 mg/kg, po administered for 25 consecutive days measured every 3 days during compound dosing relative to control; format: functional; conditions: not given
How it was run: (§1)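 HT-29 cells (1×10^7) implanted s.c. in right flank of male BALB/c-nu mice aged 5–6 weeks. At about 100 mm³ (day 10), mice randomized 6 per group and dosed orally for 25 consecutive days. Controls received PBS with 5% DMSO. T/C is mean RTV (Vt/V0) treated over control. TGI taken from final tumor weights. Student's two-tailed t test.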

| Structure (SMILES) | T/C [%] |
| --- | --- |
| Cc1ccc(Nc2nccc(N(C)c3ccc4c(C)n(C)nc4c3)n2)cc1S(N)(=O)=O [PAZOPANIB] | 61 |

test system: HT-29; experiment: Antitumor activity against human HT-29 cells xenografted in BALB/c nu mouse assessed as tumor growth inhibition at 50 mg/kg, po administered for 25 consecutive days measured every 3 days during compound dosing relative to control; format: functional; conditions: HT-29, po, read-out: TGI
How it was run: as §1

| Structure (SMILES) | inhibition in vivo at 50 mg/kg [%] |
| --- | --- |
| Cc1ccc(Nc2nccc(N(C)c3ccc4c(C)n(C)nc4c3)n2)cc1S(N)(=O)=O [PAZOPANIB] | 44 |

— ChEMBL document CHEMBL4190394, “Discovery of Novel Pazopanib-Based HDAC and VEGFR Dual Inhibitors Targeting Cancer Epigenetics and Angiogenesis Simultaneously” (J Med Chem, 2018)
